Tests used:
Enterococcus faecalis [1] = assay: Bactericidal activity against 2 hrs peripheral compartment culture samples of Enterococcus faecalis Ef1497 MutM3 in two-compartment pharmacokinetic/pharmacodynamic model assessed as effect on bacterial count at 600 mg, bid administered as 0.5 hr infusion; assay type: functional
Summary of the method: (§1)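 An 18-h culture concentrated 50-fold was injected into the peripheral compartment 3 h pre-sampling (~10^8 CFU/ml E. faecalis, 10^9 S. aureus). Counts came from dilution plating (detection limit 2–3 log10 CFU/ml), expressed as Δlog CFU/ml from treatment start. Run in duplicate.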

Enterococcus faecalis [2] = assay: Bactericidal activity against 24 hrs peripheral compartment culture samples of Enterococcus faecalis Ef1497 MutM3 in two-compartment pharmacokinetic/pharmacodynamic model assessed as effect on bacterial count at 600 mg, bid administered as 0.5 hr infusion; assay type: functional; summary of the method: as §1
Enterococcus faecalis [3] = assay: Bactericidal activity against 2 hrs peripheral compartment culture samples of Enterococcus faecalis ATCC 29212 in two-compartment pharmacokinetic/pharmacodynamic model assessed as effect on bacterial count at 600 mg, bid administered as 0.5 hr infusion; assay type: functional; summary of the method: as §1
[4] = AUC in two-compartment pharmacokinetic/pharmacodynamic model at 200 mg, bid administered as 0.5 hr infusion over 24 hrs; assay type: ADME; set-up: dose 200 mg, time < 24 hr; details: in vivo, iv
Enterococcus faecalis [5] = assay: Bactericidal activity against 14 hrs peripheral compartment culture samples of Enterococcus faecalis ATCC 29212 in two-compartment pharmacokinetic/pharmacodynamic model assessed as effect on bacterial count at 600 mg, bid administered as 0.5 hr infusion; assay type: functional; summary of the method: as §1
[6] = Mean residence time in two-compartment pharmacokinetic/pharmacodynamic model at 200 mg, bid administered as 0.5 hrs infusion; assay type: ADME, organism-based; details: iv
[7] = Cmax in healthy human at 600 mg, iv, bid administered as 0.5 hr infusion; assay type: ADME, organism-based; set-up: dose 600 mg, route intravenous; details: in vivo
Staphylococcus aureus [8] = assay: Bactericidal activity against 12 hrs peripheral compartment culture samples of Staphylococcus aureus RN4220 MutS2 in two-compartment pharmacokinetic/pharmacodynamic model assessed as effect on bacterial count at 600 mg, bid administered as 0.5 hr infusion; assay type: functional; summary of the method: as §1
Enterococcus faecalis [9] = assay: AUBC (0 to 24 hrs) in Enterococcus faecalis Ef1497 MutM3 in two-compartment pharmacokinetic/pharmacodynamic model at 200 mg, bid administered as 0.5 hr infusion for 2 days; assay type: functional
Summary of the method: (§2)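 Hollow-fibre two-compartment model in cation-adjusted, protein-free MH broth at 37°C. Human total-plasma linezolid profile simulated as 0.5-h infusion every 12 h for 48 h. Concentrated 18-h culture injected into the peripheral compartment 3 h before first sample, giving about 10^8 (E. faecalis) or 10^9 (S. aureus) CFU/ml. Viable counts by dilution plating over 0–24 h. Area indices calculated versus growth control curve. Duplicate runs.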

[10] = Residual concentration at the end of the administration interval in two-compartment pharmacokinetic/pharmacodynamic model at 800 mg, bid administered as 0.5 hrs infusion; assay type: ADME; details: iv, read-out: Drug uptake
Enterococcus faecalis [11] = assay: Bactericidal activity against 13 hrs peripheral compartment culture samples of Enterococcus faecalis Ef1497 MutM3 in two-compartment pharmacokinetic/pharmacodynamic model assessed as effect on bacterial count at 200 mg, bid administered as 0.5 hr infusion; assay type: functional; summary of the method: as §1
[12] = Cmax in two-compartment pharmacokinetic/pharmacodynamic model at 800 mg, bid administered as 0.5 hr infusion over 24 hrs; assay type: ADME, organism-based; set-up: dose 800 mg; details: iv
[13] = Total clearance in two-compartment pharmacokinetic/pharmacodynamic model at 200 mg, bid administered as 0.5 hrs infusion; assay type: ADME, organism-based; details: iv
Staphylococcus aureus [14] = assay: Bactericidal activity against 12 hrs peripheral compartment culture samples of Staphylococcus aureus RN4220 in two-compartment pharmacokinetic/pharmacodynamic model assessed as effect on bacterial count at 600 mg, bid administered as 0.5 hr infusion; assay type: functional; summary of the method: as §1
[15] = Elimination half-life in healthy human at 600 mg, iv, bid administered as 0.5 hr infusion; assay type: ADME, organism-based; details: in vivo, read-out: beta t1/2 (converted)
Enterococcus faecalis [16] = assay: ABBC (0 to 24 hrs) in Enterococcus faecalis Ef1497 MutM3 in two-compartment pharmacokinetic/pharmacodynamic model at 200 mg, bid administered as 0.5 hr infusion for 2 days; assay type: functional; summary of the method: as §2
Enterococcus faecalis [17] = assay: T>MIC in Enterococcus faecalis Ef1497 in two-compartment pharmacokinetic/pharmacodynamic model at 600 mg, bid administered as 0.5 hr infusion for 2 days; assay type: functional
Enterococcus faecalis [18] = assay: Bactericidal activity against 2 hrs peripheral compartment culture samples of Enterococcus faecalis Ef1497 in two-compartment pharmacokinetic/pharmacodynamic model assessed as effect on bacterial count at 600 mg, bid administered as 0.5 hr infusion; assay type: functional; summary of the method: as §1
in vitro = details: two-compartment pharmacokinetic/pharmacodynamic model, iv, 800 mg
[19] = Volume of distribution at steady state in two-compartment pharmacokinetic/pharmacodynamic model at 200 mg, bid administered as 0.5 hr infusion over 24 hrs; assay type: ADME, organism-based; details: iv, read-out: Vdss
[20] = Volume of distribution at steady state in two-compartment pharmacokinetic/pharmacodynamic model at 400 mg, bid administered as 0.5 hrs infusion; assay type: ADME, organism-based; details: iv, read-out: Vdss
[21] = Volume of distribution at steady state in two-compartment pharmacokinetic/pharmacodynamic model bid administered as 0.5 hr infusion over 24 hrs; details: in vivo, iv; read-out: Vdss
in vivo = details: iv, 600 mg
[22] = Mean residence time in two-compartment pharmacokinetic/pharmacodynamic model at 200 mg, bid administered as 0.5 hr infusion over 24 hrs; assay type: ADME, organism-based; details: in vivo, iv
Enterococcus faecalis [23] = assay: Bactericidal activity against 12.5 hrs peripheral compartment culture samples of Enterococcus faecalis Ef1497 MutM3 in two-compartment pharmacokinetic/pharmacodynamic model assessed as effect on bacterial count at 200 mg, bid administered as 0.5 hr infusion; assay type: functional; summary of the method: as §1
[24] = Cmax in two-compartment pharmacokinetic/pharmacodynamic model at 200 mg, bid administered as 0.5 hrs infusion; assay type: ADME, organism-based; set-up: dose 200 mg; details: iv
Enterococcus faecalis [25] = assay: Bactericidal activity against 24 hrs peripheral compartment culture samples of Enterococcus faecalis Ef1497 in two-compartment pharmacokinetic/pharmacodynamic model assessed as effect on bacterial count at 800 mg, bid administered as 0.5 hr infusion; assay type: functional; summary of the method: as §1
[26] = Apparent volume of distribution in two-compartment pharmacokinetic/pharmacodynamic model at 600 mg, bid administered as 0.5 hrs infusion; details: iv
[27] = Apparent volume of distribution in two-compartment pharmacokinetic/pharmacodynamic model at 200 mg, bid administered as 0.5 hr infusion over 24 hrs; assay type: ADME, organism-based; details: in vivo, iv
Enterococcus faecalis [28] = assay: T>MIC in Enterococcus faecalis Ef1497 in two-compartment pharmacokinetic/pharmacodynamic model at 800 mg, bid administered as 0.5 hr infusion for 2 days; assay type: functional
Enterococcus faecalis [29] = assay: Bactericidal activity against 24 hrs peripheral compartment culture samples of Enterococcus faecalis ATCC 29212 in two-compartment pharmacokinetic/pharmacodynamic model assessed as effect on bacterial count at 200 mg, bid administered as 0.5 hr infusion; assay type: functional; summary of the method: as §1
[30] = Apparent volume of distribution in two-compartment pharmacokinetic/pharmacodynamic model at 800 mg, bid administered as 0.5 hrs infusion; assay type: ADME, organism-based; details: iv
[31] = AUC in two-compartment pharmacokinetic/pharmacodynamic model at 600 mg, bid administered as 0.5 hrs infusion; assay type: ADME; details: iv

For `CC(=O)NC[C@H]1CN(c2ccc(N3CCOCC3)c(F)c2)C(=O)O1` [LINEZOLID], the log10CFU/ml (Enterococcus faecalis [1]) was -0.05, the log10CFU/ml (Enterococcus faecalis [2]) was 0.44 and the log10CFU/ml (Enterococcus faecalis [3]) was -0.08. The AUC at 24 h [4] was 10100 ng·h/mL, the log10CFU/ml (Enterococcus faecalis [5]) was 0.18 and the MRT [6] was 8.65 h. For the same molecule, the Cmax [7] was 14100 ng/mL, the log10CFU/ml (Staphylococcus aureus [8]) was 0.21 and the AUBC (Enterococcus faecalis [9]) was 212.2 log10CFU/ml.hr. For the same molecule, the concentration at 0.5 h [10] was 1150 ng/mL, the log10CFU/ml (Enterococcus faecalis [11]) was 0.23 and the Cmax [12] was 19500 ng/mL. The clearance [13] was 248 mL/min, the log10CFU/ml (Staphylococcus aureus [14]) was -0.15 and the half-life [15] was 5.1 h. For the same molecule, the ABBC (Enterococcus faecalis [16]) was 2.32 log10CFU/ml.hr, the “fT>MIC” value (Enterococcus faecalis [17]) was 69% and the log10CFU/ml (Enterococcus faecalis [18]) was 0.08. It also gave a half-life at 0.5 h (in vitro) of 5.01 h, a Vd [19] of 117 L and a Vd [20] of 112 L. For the same molecule, the Vd [21] was 100 L, the half-life (in vivo) was 6.18 h and the MRT [22] was 7.95 h. The log10CFU/ml (Enterococcus faecalis [23]) was 0.23, the Cmax [24] was 4380 ng/mL and the log10CFU/ml (Enterococcus faecalis [25]) was -0.04. The Vd [26] was 115 L, the Vd [27] was 137 L and the “fT>MIC” value (Enterococcus faecalis [28]) was 80.9%. It also gave a log10CFU/ml (Enterococcus faecalis [29]) of 0.83, a Vd [30] of 124 L and an AUC at 0.5 h [31] of 43000 ng·h/mL.

From ChEMBL document CHEMBL1671683, “Activity of linezolid in an in vitro pharmacokinetic-pharmacodynamic model using different dosages and Staphylococcus aureus and Enterococcus faecalis strains with and without a hypermutator phenotype” (Antimicrob Agents Chemother, 2010)
